Measured values from ChEMBL document CHEMBL2380254, “Optimization of tocotrienols as antiproliferative and antimigratory leads” (Eur J Med Chem, 2013).

Columns and labels:
Format in all cases: functional
K562 = test: Growth inhibition of human K562 cells assessed as cell growth at 10 uM after 48 hrs by sulforhodamine B assay; conditions: K562, 48 h, read-out: Activity
Outline: (§1)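 NCI-60 single-dose screen at 10 µM: cells in RPMI 1640 with 5% FBS, preincubated 24 h, then exposed 48 h at 37 °C. TCA fixation (16% final for suspension cells), SRB staining, absorbance 515 nm. Percent growth relative to time-zero and untreated control plates; negative values indicate cell kill.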

SK-OV-3 = test: Growth inhibition of human SKOV3 cells assessed as cell growth at 10 uM after 48 hrs by sulforhodamine B assay; conditions: SK-OV-3, 48 h, read-out: Activity
Outline: (§2)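 Single-dose NCI-60 test at 10 µM. Cells were grown in RPMI 1640 with 5% FBS and 2 mM L-glutamine, preincubated 24 h, with T0 plates TCA-fixed. Exposure was 48 h at 37 °C, 5% CO2. Cells were fixed with cold TCA (final 10%, 4 °C, 60 min), stained with SRB and read at 515 nm. Percent growth was taken relative to T0 and untreated control; negative values denote cell kill.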

MCF7 = test: Growth inhibition of human MCF7 cells assessed as cell growth at 10 uM after 48 hrs by sulforhodamine B assay; conditions: MCF7, 48 h, read-out: Activity
Outline: (§3)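 Single-dose NCI-60 screen: adherent cells in RPMI 1640 with 5% FBS were exposed to 10 µM for 48 h at 37 °C after a 24 h preincubation. They were fixed in situ with cold TCA (10% final), stained with 0.4% SRB in 1% acetic acid, solubilized in 10 mM Tris base, and read at 515 nm. Percent growth was taken relative to time-zero and control plates.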

OVCAR-3 = test: Growth inhibition of human OVCAR3 cells assessed as cell growth at 10 uM after 48 hrs by sulforhodamine B assay; conditions: OVCAR-3, 48 h, read-out: Activity; outline: as §3
A549 = test: Growth inhibition of human A549/ATCC cells assessed as cell growth at 10 uM after 48 hrs by sulforhodamine B assay; conditions: A549, 48 h, read-out: Activity; outline: as §1
BT-549 = test: Growth inhibition of human BT549 cells assessed as cell growth at 10 uM after 48 hrs by sulforhodamine B assay; conditions: BT-549, 48 h, read-out: Activity; outline: as §1
SN12C = test: Growth inhibition of human SN12C cells assessed as cell growth at 10 uM after 48 hrs by sulforhodamine B assay; conditions: read-out: Activity; outline: as §2
[1] = Growth inhibition of human NCI-ADR-RES cells assessed as cell growth at 10 uM after 48 hrs by sulforhodamine B assay; conditions: read-out: Activity; outline: as §3
[2] = Growth inhibition of human EKVX cells assessed as cell growth at 10 uM after 48 hrs by sulforhodamine B assay; conditions: read-out: Activity; outline: as §1
NCI-H322M = test: Growth inhibition of human NCI-H322M cells assessed as cell growth at 10 uM after 48 hrs by sulforhodamine B assay; conditions: read-out: Activity; outline: as §3
CCRF-CEM = test: Growth inhibition of human CCRF-CEM cells assessed as cell growth at 10 uM after 48 hrs by sulforhodamine B assay; conditions: read-out: Activity; outline: as §1
HT-29 = test: Growth inhibition of human HT-29 cells assessed as cell growth at 10 uM after 48 hrs by sulforhodamine B assay; conditions: HT-29, 48 h, read-out: Activity; outline: as §1
[3] = Growth inhibition of human Hs 578T cells assessed as cell growth at 10 uM after 48 hrs by sulforhodamine B assay; conditions: read-out: Activity; outline: as §1

## CC(C)=CCC/C(C)=C/CC/C(C)=C/CC[C@]1(C)CCc2c(CNCCc3ccc(O)cc3)c(O)c(C)c(C)c2O1
K562
  growth at 10 µM: 63%
SK-OV-3
  growth at 10 µM: 102%
MCF7
  growth at 10 µM: 36.9%
OVCAR-3
  growth at 10 µM: 97.1%
A549
  growth at 10 µM: 94.2%
BT-549
  growth at 10 µM: 105%
SN12C
  growth at 10 µM: 95.1%
[1]
  growth at 10 µM: 95%
[2]
  growth at 10 µM: 99.8%
NCI-H322M
  growth at 10 µM: 100%
CCRF-CEM
  growth at 10 µM: 75.2%
HT-29
  growth at 10 µM: 95.5%
[3]
  growth at 10 µM: 133%

## CC(C)=CCC/C(C)=C/CC/C(C)=C/CC[C@]1(C)CCc2c3c(c(C)c(C)c2O1)OCN(CCc1ccc(O)cc1)C3
K562
  growth at 10 µM: 54.9%
SK-OV-3
  growth at 10 µM: 105%
MCF7
  growth at 10 µM: 16.9%
OVCAR-3
  growth at 10 µM: 98.2%
A549
  growth at 10 µM: 92.8%
BT-549
  growth at 10 µM: 113%
SN12C
  growth at 10 µM: 85.4%
[1]
  growth at 10 µM: 83.6%
[2]
  growth at 10 µM: 93.9%
NCI-H322M
  growth at 10 µM: 96%
CCRF-CEM
  growth at 10 µM: 49.6%
HT-29
  growth at 10 µM: 84.5%
[3]
  growth at 10 µM: 91.8%

## CC(C)=CCC/C(C)=C/CC/C(C)=C/CC[C@]1(C)CCc2c3c(cc(C)c2O1)OCN(CCCCCCCCCCCCO)C3
K562
  growth at 10 µM: 47.4%
MCF7
  growth at 10 µM: 26.3%
OVCAR-3
  growth at 10 µM: 89.5%
A549
  growth at 10 µM: 47.6%
BT-549
  growth at 10 µM: 114%
SN12C
  growth at 10 µM: 71.8%
[1]
  growth at 10 µM: 79.9%
[2]
  growth at 10 µM: 77.6%
NCI-H322M
  growth at 10 µM: 86%
CCRF-CEM
  growth at 10 µM: 13.6%
HT-29
  growth at 10 µM: 49.5%
[3]
  growth at 10 µM: 93.2%

## CC(C)=CCC/C(C)=C/CC/C(C)=C/CC[C@]1(C)CCc2c3c(cc(C)c2O1)OCN(CCCCCCCCCCO)C3
K562
  growth at 10 µM: 45.4%
MCF7
  growth at 10 µM: 59.2%
OVCAR-3
  growth at 10 µM: 94.3%
A549
  growth at 10 µM: 59.9%
BT-549
  growth at 10 µM: 102%
SN12C
  growth at 10 µM: 92.7%
[1]
  growth at 10 µM: 99.9%
[2]
  growth at 10 µM: 87.1%
NCI-H322M
  growth at 10 µM: 104%
CCRF-CEM
  growth at 10 µM: 49.5%
HT-29
  growth at 10 µM: 48.3%
[3]
  growth at 10 µM: 99%

## COc1ccc(CCNCc2c(O)c(C)c(C)c3c2CC[C@@](C)(CC/C=C(\C)CC/C=C(\C)CCC=C(C)C)O3)cc1OC
K562
  growth at 10 µM: 42%
SK-OV-3
  growth at 10 µM: 105%
MCF7
  growth at 10 µM: 29.3%
OVCAR-3
  growth at 10 µM: 101%
A549
  growth at 10 µM: 91.8%
BT-549
  growth at 10 µM: 118%
SN12C
  growth at 10 µM: 74%
[1]
  growth at 10 µM: 91.4%
[2]
  growth at 10 µM: 99.3%
NCI-H322M
  growth at 10 µM: 95.6%
CCRF-CEM
  growth at 10 µM: 75.3%
HT-29
  growth at 10 µM: 45.8%
[3]
  growth at 10 µM: 121%

## CC(C)=CCC/C(C)=C/CC/C(C)=C/CC[C@]1(C)CCc2c3c(c(C)c(C)c2O1)OCN(CCCCCCCCCCCCO)C3
K562
  growth at 10 µM: 80.5%
MCF7
  growth at 10 µM: 100%
OVCAR-3
  growth at 10 µM: 109%
A549
  growth at 10 µM: 86.5%
BT-549
  growth at 10 µM: 127%
SN12C
  growth at 10 µM: 97.4%
[1]
  growth at 10 µM: 97.9%
[2]
  growth at 10 µM: 105%
NCI-H322M
  growth at 10 µM: 90.7%
CCRF-CEM
  growth at 10 µM: 95.2%
HT-29
  growth at 10 µM: 84.4%
[3]
  growth at 10 µM: 103%
